Hits are enriched below; roughly 2.9% of the tested compounds scored in any of these assays.
OX1R antag-1 – OX1R (human) antagonism; actives 1.8% (n = 330,000); inhibition, % at 6.6 µM; AID 485270; OX1R-expressing cells, FRET antagonist read-out; in the data active means inhibition mostly above about 38%, no sharp cut-off; inactive means mostly below about 40%;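 further: 0% = agonist challenge alone and 100% = reference antagonist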
Target sequence (O43613 whole entry, looked up): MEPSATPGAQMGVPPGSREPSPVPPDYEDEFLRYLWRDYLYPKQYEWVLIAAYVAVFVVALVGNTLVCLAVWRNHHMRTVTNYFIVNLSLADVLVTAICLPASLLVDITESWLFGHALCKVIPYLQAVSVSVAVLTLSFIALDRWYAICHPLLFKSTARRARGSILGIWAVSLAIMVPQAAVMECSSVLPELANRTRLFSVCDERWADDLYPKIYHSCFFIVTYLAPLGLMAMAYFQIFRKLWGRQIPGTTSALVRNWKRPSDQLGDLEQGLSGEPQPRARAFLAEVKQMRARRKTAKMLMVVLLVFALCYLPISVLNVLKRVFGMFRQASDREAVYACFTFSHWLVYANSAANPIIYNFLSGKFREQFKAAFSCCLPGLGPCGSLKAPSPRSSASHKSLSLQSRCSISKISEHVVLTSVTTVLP
CHO-K1 Ca ag – counter-screen for M1 agonists: effect in parental CHO-K1 cells | Fluo-8 calcium fluorescence; scaled to maximal ATP response, vehicle zero | activation, % at 3 µM | actives 0.48% (n = 360,000); in the data active means activation above about 15%;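 further: untransfected CHO-K1 host cells lacking M1 receptor as counterscreen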
OX1R antag-2 – blocks the human orexin 1 receptor; O43613; CHO/OX1R cells, Fluo-8 calcium fluorescence, orexin A; inhibition, % at 5 µM; actives 0.43% (n = 330,000);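 active means inhibition above its plate's threshold, mean inhibition of all tested compounds on the plate plus 3 SD, cut at about 37% in these data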;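 further: 0% = orexin A challenge wells and 100% = SB-334867-A antagonist wells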
CHO parental Ca – counter-screen for OX1R antagonists: effect in parental CHO cells; parental CHO-K1, ATP-induced calcium, Fluo-8 fluorescence; inhibition, % at 5.6 µM; actives 0.63% (n = 330,000);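 active means inhibition above that plate's mean sample inhibition plus 3 SD, cut at about 26% in these data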;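 further: 0% = ATP-challenged DMSO wells and 100% = DMSO wells without ATP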
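test system = CHO parental line | reagent = ATP stimulus | measured by = intracellular calcium via Fluo-8 no-wash fluorescent dye | control set = ATP and no-ATP DMSO wells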
CHO-K1 Ca antag – nonselective inhibitor or artifact in parental CHO-K1 cells; ATP-induced calcium, Fluo-8 fluorescence; inhibition, % at 3 µM; actives 0.6% (n = 360,000); AID 602250;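 active means inhibition above a per-plate cutoff, the plate's mean sample inhibition plus 3 SD, cut at about 24% in these data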;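 further: 0% = DMSO plus EC80 ATP and 100% = DMSO alone without ATP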
M1 PAM parental – nonselective activator or artifact in parental CHO-K1 calcium assay; ATP EC20, Fluo-8 calcium fluorescence; 0% at ATP EC20, 100% at ATP max; activation, % at 3 µM; actives 0.02% (n = 360,000);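 active means activation above the run cutoff, the mean activation of all test compounds plus 3 SD, cut at about 40% in these data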;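 further: peak over basal fluorescence ratio in a 140 s read after ATP addition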
* marks the source's active call; other numbers are inactive results; . = no result given.

SMILES	OX1R antag-1	CHO-K1 Ca ag	OX1R antag-2	CHO parental Ca	CHO-K1 Ca antag	M1 PAM parental
O=C(Nc1cccc2c1CCCC2)c1cc(C2CCCCN2C(=O)CCCc2ccccc2)on1 (centres undefined)	.	0.8	.	.	-10.2	17.6
C/C(=N/NC(=O)CNc1ccc(C)cc1)c1ccc(Br)s1	14.4	21.4*	-14.7	-13.9	2.1	3.5
CC(=O)c1c(COC(=O)c2ccncc2)nc2ccccc2[n+]1[O-]	67.5	0.2	-17.4	0.3	-9.5	18.6
COc1ccc(Cl)cc1NC(=O)CN1C(=O)C(=O)N(C2CCCC2)C1=O	.	1.3	.	.	-16.6	16.7
CC1Sc2ccc(S(=O)(=O)N3CCC(C(=O)NCc4ccc(Cl)cc4)CC3)cc2NC1=O (centres undefined)	4.7	3.2	-6.4	1.9	-5.3	-4.0
O=C(CSc1nc(-c2ccco2)cc(C(F)(F)F)n1)Nc1ccc2c(c1)CCC2	-0.1	0.1	-16.3	-10.5	4.6	-5.0
COc1ccc(CCNC(=O)Cc2ccc(OCc3ccccc3)c(OC)c2[N+](=O)[O-])cc1OCc1ccccc1	24.7	7.1	35.3	45.6*	18.3	2.7
C[C@@H](c1ccccc1)N1C[C@@H](COCc2ccccc2)Oc2cc(N3CCC[C@H]3CO)ccc2S1(=O)=O	.	3.8	.	.	-4.3	11.8
Cc1cccc2[nH]c3c(N4CC=C(c5ccc(F)cc5)CC4)ncnc3c12	77.0*	3.4	19.4	35.6*	8.2	-9.7
CNc1nc(NCc2ccccc2)c2ccccc2n1	7.4	4.9	-21.6	2.8	-0.5	4.3
CCN1CCN(c2cc(C(C)(C)C)nc3c(-c4ccccc4)c(C)nn23)CC1	8.9	17.8*	-11.2	2.0	-8.6	11.8
O=C(CSc1nc2ccccc2c(=O)n1-c1ccccc1)NCc1ccc2c(c1)OCO2	22.6	-0.1	-10.3	-18.7	12.8	-13.8
COc1ccccc1C(=O)N=Nc1c(O)[nH]c2ccc([N+](=O)[O-])cc12	.	0.3	.	.	19.5	-13.4
Cc1ccc([N+](=O)[O-])c(C(=O)N/N=C/c2cccnc2)c1	41.5*	0.6	-2.5	-5.4	-10.0	25.6
Cn1nccc1C(=O)NC1CCCc2c1cnn2-c1ccc(C(C)(C)C)cc1 (centres undefined)	48.7*	14.2	22.2	55.6*	32.6*	-14.6
Nc1nc(-c2ccc(Cl)cc2)cc(C(F)(F)F)n1	13.9	0.1	-2.3	39.2*	-17.8	-13.5
COc1ccc(C(=O)/C(C#N)=N/Nc2ccccc2[N+](=O)[O-])cc1	32.6	5.1	0.8	-4.0	-9.0	24.0
COc1ccc(/C=C2/SC(=O)N(CCNC(=O)C3CC(=O)N(Cc4ccccc4)C3)C2=O)cc1 (centres undefined)	.	4.6	.	.	1.5	-4.9
O=C(Nc1nc2ccccc2[nH]1)NC1CCCCC1	25.2	23.4*	-29.2	2.7	11.3	-1.6
Cc1cc(NC(=O)c2ccc(COc3ccccc3Cl)o2)no1	30.4	1.5	5.7	53.1*	-11.9	7.3
COc1ccc(SC[C@H](C)CN2CC[C@H](NC(=O)OCc3ccccc3)CCC2=O)cc1	12.2	0.2	14.7	-2.9	-14.4	9.1
O=C(Nc1ccc2cccnc2c1)c1ccc(Br)cc1	29.7*	0.3	1.8	-13.2	-24.9	18.4
CC(C)CCC(C(=O)NC(C)c1ccccc1)C(=O)NC(C)c1ccccc1 (centres undefined)	42.8*	1.2	14.1	-22.0	4.0	0.8
CCN(CC)C(=O)C1=C(C)N(CCCOC)C(=O)C(CC(=O)NC2CC2)C1 (centres undefined)	.	0.0	.	.	2.3	-7.0
Cc1cc2occ(CC(=O)N(C)CC(=O)Nc3ccccc3Br)c2cc1C	68.2*	3.9	5.0	-16.2	-1.4	4.1
O=C(O)c1ccc(/C=C2\CCCc3c2nc2ccccc2c3C(=O)O)cc1	25.7	5.5	-1.4	1.4	-18.9	5.0
Cc1cc(C)cc(C(=O)OCC(=O)Nc2cccc(S(=O)(=O)NC3=NCCCCC3)c2)c1	17.2	1.6	-33.0	-21.6	24.5*	-11.8
COC(=O)c1ccc(NC(=O)Nc2ccc([N+](=O)[O-])cc2)cc1	45.4	15.9*	37.1*	67.3*	19.8	-6.2
CCCCOc1cccc(/C=C(\C#N)C(=O)NC2CC2)c1	18.6	1.2	-36.0	-12.4	-8.6	11.0

Compound activity (PubChem)
